Results on 15 molecules are retold here after ChEMBL document CHEMBL2086288, “Synthesis, antimicrobial and cytotoxicity study of 1,3-disubstituted-1H-naphtho[1,2-e][1,3]oxazines” (2012).

Holding throughout (type): functional
Assay [1] deals with Aspergillus niger. Description: Antifungal activity against Aspergillus niger MTCC 8184 after 7 days by tube dilution method. Summed up: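 Tube (serial) dilution MIC in Sabouraud dextrose broth I.P., 25 °C for 7 days. Results are recorded as MIC and reported as pMIC in mM.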
The test system of assay [2] is Candida albicans. The assay is described as follows: Antifungal activity against Candida albicans MTCC 227 after 48 hrs by tube dilution method.
Assay [3] relates to Escherichia coli. Description: Antibacterial activity against Escherichia coli MTCC 1652 after 24 hrs by tube dilution method.
Assay [4] relates to HCT-116. The assay is described as follows: Growth inhibition of human HCT116 cells at 50 uM after 48 hrs by MTT assay. The note with it: HCT-116, 48 h, read-out: GI. Summed up: (§1)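 Cells from ECACC are kept in RPMI-1640 with 10% FCS and 1% penicillin at 37 °C in 5% CO2. They are seeded at 3×10^3 cells/well and dosed after 24 h from filter-sterilized DMSO stocks, then treated for 48 h. MTT (2.5 mg/mL in PBS) is added, formazan is dissolved in DMSO, and A570 is read. Viability is given as % of untreated.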
On the technique in general: Formazan colour is commonly taken as a measure of viable cells.

Assay [5] has as its system MCF7. The assay is described as follows: Growth inhibition of human MCF7 cells at 50 uM after 48 hrs by MTT assay. The note with it: MCF7, 48 h, read-out: GI. Summed up: as §1
In assay [6] the test system is PC-3. Description: Growth inhibition of human PC3 cells at 10 uM after 48 hrs by MTT assay. The note with it: PC-3, 48 h, read-out: GI. Summed up: as §1
Assay [7] relates to A549. Description: Growth inhibition of human A549 cells at 50 uM after 48 hrs by MTT assay. The note with it: A549, 48 h, read-out: GI. Summed up: as §1
For assay [8], the system named is Staphylococcus aureus. Description: Antibacterial activity against Staphylococcus aureus MTCC 2901 after 24 hrs by tube dilution method.
Assay [9] deals with PC-3. The assay is described as follows: Growth inhibition of human PC3 cells at 50 uM after 48 hrs by MTT assay. The settings on record: PC-3, 48 h, read-out: GI. Summed up:
as §1

For assay [10], the system named is A549. Description: Growth inhibition of human A549 cells at 10 uM after 48 hrs by MTT assay. The settings on record: A549, 48 h, read-out: GI. Summed up: as §1
Assay [11] concerns HCT-116. Description: Growth inhibition of human HCT116 cells at 10 uM after 48 hrs by MTT assay. The settings on record: HCT-116, 48 h, read-out: GI. In outline: as §1
The subject of assay [12] is MCF7. The assay is described as follows: Growth inhibition of human MCF7 cells at 10 uM after 48 hrs by MTT assay. The settings on record: MCF7, 48 h, read-out: GI. Summed up:
as §1

For assay [13], the system named is Bacillus subtilis. The assay is described as follows: Antibacterial activity against Bacillus subtilis MTCC 2063 after 24 hrs by tube dilution method.

Structures are written as SMILES.

As for `OC(Cn1cncn1)(Cn1cncn1)c1ccc(F)cc1F` [FLUCONAZOLE], the “-logMIC” value in [1] and in assay [2] was 2.64 throughout.
Regarding `O=[N+]([O-])c1ccc(C2=NC(c3ccccc3)c3c(ccc4ccccc34)O2)cc1` (centres undefined), the “-logMIC” value in assay [1] is listed as 1.48; in assay [3] it was 1.78; in assay [8], 1.78; in assay [2] it was 1.78; in assay [13], 1.78. The inhibition of growth at 50 µM in assay [4] is 14%; in assay [5], 42%; in [7], 43%; in assay [9] it was 8%. Moreover, the inhibition of growth at 10 µM came out at 6% in [6], 17% in assay [10], 4% in assay [11] and 34% in assay [12].
On to `O=C(O)c1cn(C2CC2)c2cc(N3CCNCC3)c(F)cc2c1=O` [CIPROFLOXACIN], for which the “-logMIC” value in assay [3], in [8] and in [13] was 2.61 in each case.
With `COc1ccc(C2=NC(c3ccccc3)c3c(ccc4ccccc34)O2)cc1` (centres undefined), the “-logMIC” value in [1] is reported as 1.47; in assay [3], 2.37; in [8] it was 1.77; in assay [2], 1.77; in assay [13], 1.77. The inhibition of growth at 50 µM in assay [4] is 14%; in [5], 42%; in assay [7], 43%; in assay [9], 23%. Further, the inhibition of growth at 10 µM came out at 19% in assay [6], 19% in assay [10], 8% in assay [11] and 37% in assay [12].
Regarding `c1ccc(C2=NC(c3ccccc3)c3c(ccc4ccccc34)O2)cc1` (centres undefined), the “-logMIC” value in assay [1] was determined as 1.43; in assay [3], 2.33; in assay [8], 1.43; in assay [2], 1.73; in assay [13] it was 2.03. Besides, the inhibition of growth at 50 µM in [4] was found to be 22%; in [5] it was 37%; in assay [7], 36%; in assay [9], 16%. The inhibition of growth at 10 µM came out at 1% in assay [6], 19% in assay [10], 5% in assay [11] and 26% in [12].
For `Cc1ccc(C2=NC(c3ccc(C)cc3)c3c(ccc4ccccc34)O2)cc1` (centres undefined), the “-logMIC” value in [1] turned out to be 1.46; in [3] it was 1.46; in [8], 1.46; in assay [2] it was 1.76; in assay [13], 2.07. Besides, the inhibition of growth at 50 µM amounted to 24% in assay [4], 37% in assay [5], 36% in [7] and 5% in [9]. The inhibition of growth at 10 µM in assay [6] stood at 1%; in assay [10] it was 17%; in assay [11] it was 19%; in [12], 30%.
As for `Cc1ccc(C2N=C(c3ccccc3)Oc3ccc4ccccc4c32)cc1` (centres undefined), the “-logMIC” value came out at 1.45 in assay [1]; 2.35 in assay [3]; 1.45 in assay [8]; 1.75 in assay [2]; 1.75 in assay [13]. Further, the inhibition of growth at 50 µM was found to be 8% in assay [4], 32% in assay [5], 37% in assay [7] and 3% in assay [9]. Also, the inhibition of growth at 10 µM in [6] is 1%; in assay [10], 17%; in assay [11], 2%; in [12], 17%.
`Cc1ccc(C2=NC(c3ccccc3)c3c(ccc4ccccc34)O2)cc1` (centres undefined): the “-logMIC” value in assay [1] was 1.45; in assay [3] it was 2.05; in assay [8], 1.75; in [2], 1.75; in assay [13] it was 1.45. Moreover, the inhibition of growth at 50 µM in assay [4] worked out at 38%; in assay [5], 46%; in [7], 43%; in assay [9], 20%. Also, the inhibition of growth at 10 µM in assay [6] was found to be 14%; in assay [10] it was 19%; in assay [11] it was 8%; in [12], 36%.
With `Clc1ccc(C2=NC(c3ccc(Cl)cc3)c3c(ccc4ccccc34)O2)cc1` (centres undefined), the “-logMIC” value amounted to 1.51 in [1]; 2.11 in assay [3]; 1.51 in assay [8]; 1.81 in [2]; 1.81 in [13]. For the same molecule, the inhibition of growth at 50 µM in assay [4] came out at 10%; in [5], 38%; in assay [7], 54%; in assay [9], 2%. Further, the inhibition of growth at 10 µM turned out to be 1% in assay [6], 28% in assay [10], 2% in assay [11] and 16% in assay [12].
Consider `COc1ccc(C2=NC(c3ccc(OC)cc3)c3c(ccc4ccccc34)O2)cc1` (centres undefined), for which the “-logMIC” value in [1] came to 1.5; in [3] it was 2.1; in assay [8] it was 1.5; in assay [2], 1.8; in assay [13], 2.1. The inhibition of growth at 50 µM in assay [4] came to 29%; in [5] it was 26%; in assay [7] it was 35%; in assay [9], 19%. The inhibition of growth at 10 µM came out at 17% in [6], 22% in assay [10], 27% in assay [11] and 22% in assay [12].
For `Cc1ccc(C2N=C(c3ccc(Br)cc3)Oc3ccc4ccccc4c32)cc1` (centres undefined), the “-logMIC” value in [1] is 1.53; in [3] it was 1.83; in assay [8], 1.83; in assay [2], 1.83; in assay [13], 1.83. The inhibition of growth at 50 µM amounted to 10% in assay [4], 33% in assay [5], 32% in assay [7] and 2% in [9]. Besides, the inhibition of growth at 10 µM was 0% in [6], 13% in [10], 2% in assay [11] and 26% in assay [12].
With `Cc1ccc(C2N=C(c3ccc([N+](=O)[O-])cc3)Oc3ccc4ccccc4c32)cc1` (centres undefined), the “-logMIC” value in assay [1] is on record as 1.5; in assay [3], 1.8; in assay [8] it was 1.8; in assay [2], 1.8; in [13], 1.8. Besides, the inhibition of growth at 50 µM in assay [4] was 21%; in [5], 40%; in assay [7], 41%; in assay [9] it was 12%. Moreover, the inhibition of growth at 10 µM in assay [6] amounted to 8%; in [10], 13%; in assay [11] it was 7%; in assay [12], 35%.
Regarding `Clc1ccc(C2=NC(c3ccccc3)c3c(ccc4ccccc34)O2)cc1` (centres undefined), the “-logMIC” value in assay [1] turned out to be 1.47; in assay [3], 2.37; in assay [8] it was 1.77; in assay [2] it was 1.77; in [13], 1.77. Further, the inhibition of growth at 50 µM was 29% in assay [4], 39% in [5], 38% in assay [7] and 19% in assay [9]. Besides, the inhibition of growth at 10 µM in [6] worked out at 9%; in [10], 17%; in [11], 3%; in assay [12], 27%.
`Brc1ccc(C2=NC(c3ccccc3)c3c(ccc4ccccc34)O2)cc1` (centres undefined): the “-logMIC” value in [1] is recorded as 1.52; in assay [3], 1.52; in [8], 1.52; in assay [2] it was 1.82; in [13], 1.82. The inhibition of growth at 50 µM in assay [4] was 29%; in assay [5], 39%; in assay [7], 40%; in [9], 11%. For the same molecule, the inhibition of growth at 10 µM in assay [6] amounted to 4%; in assay [10] it was 23%; in assay [11], 6%; in [12] it was 27%.
As to `COc1ccc(C2=NC(c3ccc(C)cc3)c3c(ccc4ccccc34)O2)cc1` (centres undefined), the “-logMIC” value in [1] came out at 1.48; in assay [3] it was 2.08; in assay [8], 1.78; in assay [2], 1.78; in assay [13], 1.78. Further, the inhibition of growth at 50 µM worked out at 14% in [4], 39% in assay [5], 36% in assay [7] and 10% in assay [9]. For the same molecule, the inhibition of growth at 10 µM came out at 1% in assay [6], 15% in assay [10], 7% in assay [11] and 36% in assay [12].
